Experiments:
Haemonchus contortus [1] = assay: Anthelmintic activity against Haemonchus contortus Rudolphi L3 larvae infected sheep assessed as reduction of faecal egg counts at 0.50 mg/kg, po; assay type: functional, Feces; design: scale not given: the % may be the effect or the level left; conditions: dose 0.5 mg/kg
Method in brief: (§1)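 Sheep experimentally infected with Haemonchus contortus Rudolphi L3 larvae; dosed after the parasite's prepatency period ended. Compound given orally in gelatine capsules. Faecal egg counts by McMaster method (Wetzel modification) on freshly obtained faeces, counted at regular intervals before and after treatment; activity expressed as reduction in egg counts.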

[2] = Partition coefficient, log P at pH 2.3; assay type: physicochemical; conditions: octanol/water
Haemonchus contortus [3] = assay: Anthelmintic activity against Haemonchus contortus Rudolphi L3 larvae infected sheep assessed as reduction of faecal egg counts at 0.25 mg/kg, po; assay type: functional, Feces; design: scale not given: the % may be the effect or the level left; method in brief: as §1
Haemonchus contortus [4] = assay: Anthelmintic activity against Haemonchus contortus Rudolphi L3 larvae infected sheep assessed as reduction of faecal egg counts at 5 mg/kg, po; assay type: functional, Feces; design: scale not given: the % may be the effect or the level left; method in brief: as §1

| logP [2] | SMILES | Activity (Haemonchus contortus [1]) [%] | Activity (Haemonchus contortus [3]) | Activity (Haemonchus contortus [4]) |
| --- | --- | --- | --- | --- |
| 5.46 | CC[C@@H](C)[C@H]1C(=O)O[C@H](C(C)C)C(=O)N(C)[C@@H](Cc2ccccc2)C(=O)O[C@H](C(C)C)C(=O)N(C)[C@@H]([C@H](C)CC)C(=O)O[C@H](C(C)C)C(=O)N1C |  |  | >=95% |
| 4.91 | CC[C@@H](C)[C@H]1C(=O)O[C@H](C)C(=O)N(C)[C@@H](CC2CCCCC2)C(=O)O[C@H](C)C(=O)N(C)[C@@H]([C@H](C)CC)C(=O)O[C@H](C)C(=O)N1C |  | >=95% |  |
| 4.63 | CC(C)C[C@H]1C(=O)O[C@H](Cc2ccccc2)C(=O)N(C)[C@@H](CC(C)C)C(=O)O[C@H](C)C(=O)N(C)[C@@H](CC(C)C)C(=O)O[C@H](C)C(=O)N1C |  |  | <=50% |

Continued, compound first:

| SMILES | logP [2] | Activity (Haemonchus contortus [1]) [%] | Activity (Haemonchus contortus [3]) | Activity (Haemonchus contortus [4]) |
| --- | --- | --- | --- | --- |
| CC[C@@H](C)[C@H]1C(=O)O[C@H](C(C)C)C(=O)N(C)[C@@H](CC2CCCCC2)C(=O)O[C@H](C(C)C)C(=O)N(C)[C@@H]([C@H](C)CC)C(=O)O[C@H](C(C)C)C(=O)N1C | 6.3 | 75 |  |  |
| CC[C@@H](C)[C@H]1C(=O)O[C@H](C)C(=O)N(C)[C@@H](Cc2ccccc2)C(=O)O[C@H](C)C(=O)N(C)[C@@H]([C@H](C)CC)C(=O)O[C@H](C)C(=O)N1C | 4.28 |  | 50% |  |
| CC(C)C[C@H]1C(=O)O[C@H](CC2CCCCC2)C(=O)N(C)[C@@H](CC(C)C)C(=O)O[C@H](C)C(=O)N(C)[C@@H](CC(C)C)C(=O)O[C@H](C)C(=O)N1C | 5.57 |  | 75% |  |

Reference: ChEMBL document CHEMBL1139962, “Synthesis and anthelmintic activity of cyclohexadepsipeptides with cyclohexylmethyl side chains” (Bioorg Med Chem Lett, 2007)
